The values below come from ChEMBL document CHEMBL1154295, “Potent and selective steroidal inhibitors of 17beta-hydroxysteroid dehydrogenase type 7, an enzyme that catalyzes the reduction of the key hormones estrone and dihydrotestosterone” (J Med Chem, 2009).

Experiment [1] has as its target T1, 3-keto-steroid reductase/17-beta-hydroxysteroid dehydrogenase 7 (Homo sapiens) (UniProt P56937).
T1 sequence (whole entry): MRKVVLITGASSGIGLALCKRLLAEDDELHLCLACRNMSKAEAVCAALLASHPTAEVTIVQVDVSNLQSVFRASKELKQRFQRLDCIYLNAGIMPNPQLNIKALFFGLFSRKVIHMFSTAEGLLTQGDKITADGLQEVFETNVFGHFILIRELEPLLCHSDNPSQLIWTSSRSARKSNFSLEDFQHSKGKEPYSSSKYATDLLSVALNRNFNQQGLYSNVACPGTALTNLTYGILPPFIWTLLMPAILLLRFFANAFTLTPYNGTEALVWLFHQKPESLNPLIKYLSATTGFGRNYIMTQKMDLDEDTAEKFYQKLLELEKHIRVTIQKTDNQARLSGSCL
The experiment can be described thus: Inhibition of human 17beta-HSD7 expressed in HEK293 cells assessed as inhibition of reduction of [14C]dihydrotestosterone into [14C]5alpha-androstane-3beta,17beta-diol at 3 uM after 18 hrs. The format is cell-based. The gist of the method: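 Intact HEK-293 cells stably overexpressing h17β-HSD7 (pCMV-neo, G-418 selected) were plated at 500 000 cells/well in MEM with 10% fetal calf serum at 37 °C. Fresh medium received 15 000 cpm (~150 nM) [4-14C]-DHT plus ethanolic inhibitor, and cells were incubated 18 h. Steroids were extracted twice with diethyl ether. Assays were done in duplicate.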

The target of experiment [2] is T2, 3-keto-steroid reductase/17-beta-hydroxysteroid dehydrogenase 7 (Homo sapiens, UniProt P56937).
T2 sequence (P56937 whole entry): T1 sequence (whole entry)
The experiment can be described thus: Inhibition of human 17beta-HSD7 expressed in HEK293 cells assessed as inhibition of reduction of [14C]estrone into [14C]estradiol after 7 hrs. The format is cell-based. In short, it runs like this:
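Intact HEK-293 cells stably overexpressing h17β-HSD7 were plated at 500 000 cells/well in MEM/10% FCS at 37 °C. Fresh medium received 15 000 cpm (~150 nM, below Km) [4-14C]-estrone plus ethanolic inhibitor for 7 h. Steroids were extracted with diethyl ether. Screening used two inhibitor concentrations in duplicate or triplicate and is reported as % inhibition of E1→E2.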

In experiment [3] the target is T3, 3-oxo-5-alpha-steroid 4-dehydrogenase 2 (Homo sapiens) (UniProt P31213).
T3 sequence (whole entry): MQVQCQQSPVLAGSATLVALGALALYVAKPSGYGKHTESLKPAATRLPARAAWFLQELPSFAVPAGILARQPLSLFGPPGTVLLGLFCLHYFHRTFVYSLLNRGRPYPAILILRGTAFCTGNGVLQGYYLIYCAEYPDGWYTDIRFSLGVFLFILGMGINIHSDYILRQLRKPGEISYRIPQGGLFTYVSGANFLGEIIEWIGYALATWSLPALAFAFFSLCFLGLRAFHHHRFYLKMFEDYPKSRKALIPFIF
The experiment in a line: Inhibition of human 5alpha reductase 2 expressed in HEK293 cells assessed as inhibition of conversion of [14C]4-androstene-3,17-dione to [14C]5R-androstane-3,17-dione at 0.3 uM after 3 hrs. The experiment is classed as cell-based. The gist of the method: (§1)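 Intact HEK-293 cells transfected with pCMV-neo-h5α-reductase type 1 or type 2 were plated at 500 000 cells/well at 37 °C. They were incubated with 15 000 cpm [14C]-Δ4-dione and inhibitor (final 0.3 or 3 μM), in duplicate, for 1 h (type 1) or 3 h (type 2). Steroids were extracted and separated by TLC (toluene/EtOAc 4:1). Radioactivity gave % transformation and % inhibition.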

Experiment [4] deals with T1, 3-keto-steroid reductase/17-beta-hydroxysteroid dehydrogenase 7 (Homo sapiens). The following applies: HEK293, at 0.3 µM.
Experiment [5] deals with T4, 3-oxo-5-alpha-steroid 4-dehydrogenase 1 (Homo sapiens) (UniProt P18405).
T4 sequence (whole entry): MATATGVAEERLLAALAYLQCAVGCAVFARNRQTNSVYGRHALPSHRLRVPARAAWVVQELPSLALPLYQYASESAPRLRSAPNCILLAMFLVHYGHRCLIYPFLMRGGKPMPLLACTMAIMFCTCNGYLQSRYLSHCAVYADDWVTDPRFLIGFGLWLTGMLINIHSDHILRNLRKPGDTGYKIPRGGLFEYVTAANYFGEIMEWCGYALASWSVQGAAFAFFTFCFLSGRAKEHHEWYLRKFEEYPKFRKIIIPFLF
The experiment in a line: Inhibition of human 5alpha reductase 1 expressed in HEK293 cells assessed as inhibition of conversion of [14C]4-androstene-3,17-dione to [14C]5R-androstane-3,17-dione at 0.3 uM after 1 hr. The format is cell-based. In short, it runs like this:
as §1

The target in experiment [6] is T5, 17-beta-hydroxysteroid dehydrogenase type 1 (Homo sapiens) (UniProt P14061).
T5 sequence (whole entry): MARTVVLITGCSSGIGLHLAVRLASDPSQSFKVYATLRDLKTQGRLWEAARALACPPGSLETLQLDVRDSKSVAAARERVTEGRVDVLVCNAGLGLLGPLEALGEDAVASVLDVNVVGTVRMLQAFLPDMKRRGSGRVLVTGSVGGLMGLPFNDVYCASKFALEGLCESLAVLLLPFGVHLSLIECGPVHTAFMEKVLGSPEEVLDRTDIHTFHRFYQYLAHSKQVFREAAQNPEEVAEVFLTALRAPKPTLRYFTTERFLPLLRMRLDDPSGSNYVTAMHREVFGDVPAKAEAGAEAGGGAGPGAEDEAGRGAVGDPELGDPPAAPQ
The experiment can be described thus: Inhibition of human 17beta-HSD1 expressed in HEK293 cells assessed as inhibition of reduction of [14C]estrone into [14C]estradiol at 0.1 uM. The experiment is classed as cell-based. In short, it runs like this:
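Enzyme source: sonicated HEK-293 cells transfected with the h17β-HSD1 gene. Inhibitor was dissolved in ethanol and tested at final concentrations of 0.1 and 1 μM. The [14C]-E1 to [14C]-E2 assay was run as in an earlier report.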

In a further experiment the test system is HEK293. The experiment can be described thus: Inhibition of human 17beta-HSD5 expressed in HEK293 cells assessed as inhibition of conversion of [14C]4-androstene-3,17-dione to [14C]testosterone at 0.3 uM after 20 hrs. The format is cell-based. In short, it runs like this:
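Intact HEK-293 cells stably transfected with pCMV-neo-h17β-HSD5 were plated at 500 000 cells/well. They were incubated with 15 000 cpm [4-14C]-Δ4-dione and inhibitor in ethanol (0.3 or 3 μM) for 20 h at 37 °C, 5% CO2, in triplicate. Steroids were then extracted, separated and quantified.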

Experiment [7] addresses T1, 3-keto-steroid reductase/17-beta-hydroxysteroid dehydrogenase 7 (Homo sapiens). The following applies: HEK293, at 3 µM.

By inhibition is commonly meant the share of the control response that was lost under treatment. Usually IC50 stands for the concentration at which inhibition is half-maximal.

The source made the active and inactive calls. The rule behind the calls is not given here.

For `CCCCCCCCCCN(C=O)C1CC[C@H]2[C@@H]3CC[C@H]4NC(=O)CC[C@]4(C)[C@H]3CC[C@]12C` (stereo partly drawn), the inhibition in experiment [1] came to 69%.
As to `CCCCCCCN(C)[C@H]1CC[C@H]2[C@@H]3CC[C@H]4N(C)C(=O)CC[C@]4(C)[C@H]3CC[C@]12C`, in experiment [2], the IC50 is 189 nM. For the same molecule, the inhibition in experiment [1] was 69%. In experiment [3], the inhibition entry is “inactive”.
`CCCCCCCN(C)C1CC[C@H]2[C@@H]3CC[C@H]4NC(=O)CC[C@]4(C)[C@H]3CC[C@]12C` (stereo partly drawn): in experiment [1], the inhibition was found to be 69%.
Regarding `CCCCCCCN(C(=O)c1ccc(F)cc1)[C@H]1CC[C@H]2[C@@H]3CC[C@H]4N(C)C(=O)CC[C@]4(C)[C@H]3CC[C@]12C`, the inhibition in experiment [1] was found to be 69%; in experiment [4], 84%.
`CC1(C)CC[C@@]2(CC[C@H]3[C@@H]4CC[C@H]5NC(=O)CC[C@]5(C)[C@H]4CC[C@@]32C)OC1=O`: the inhibition result in experiment [5], in experiment [6] and in experiment [3] was “inactive” each time. Moreover, the results for the inhibition (in experiment [1]; in the experiment with HEK293) were 69% and 90%, respectively.
Turning to `CCCCCCCN(CCCC)[C@H]1CC[C@H]2[C@@H]3CC[C@H]4N(C)C(=O)CC[C@]4(C)[C@H]3CC[C@]12C`, the inhibition in experiment [1] was determined as 69%; in experiment [4], 76%. In addition, the inhibition result in experiment [3] was “inactive”.
Take `CCCCCCCN(C=O)[C@H]1CC[C@H]2[C@@H]3CC[C@H]4N(C)C(=O)CC[C@]4(C)[C@H]3CC[C@]12C`: the inhibition in experiment [1] is 69%; in experiment [4], 94%.
In the case of `CCCC1CC[C@@]2(CC[C@H]3[C@@H]4CCc5cc(O)ccc5[C@H]4CC[C@@]32C)OC1=O` (stereo partly drawn), the inhibition in experiment [7] came to 47.1%; in experiment [4] it was 15.8%.
In the case of `CN(C=O)[C@H]1CC[C@H]2[C@@H]3CC[C@H]4N(C)C(=O)CC[C@]4(C)[C@H]3CC[C@]12C`, the inhibition came to 15.8% in experiment [7] and 14.5% in experiment [4].
On to `CN1C(=O)CC[C@]2(C)[C@H]3CC[C@]4(C)[C@@H](N(C=O)C5CCCCC5)CC[C@H]4[C@@H]3CC[C@@H]12`, for which the inhibition worked out at 75.2% in experiment [7] and 23.9% in experiment [4].
`C[C@]12CCC(=O)C=C1CC[C@@H]1[C@@H]2[C@@H](O)C[C@]2(C=O)[C@@H](C(=O)CO)CC[C@@H]12`: the inhibition in experiment [7] came out at 7.3%; in experiment [4] it was 14.4%.
The corresponding values for `C[C@]12CC[C@@H](O)C[C@H]1CC[C@@H]1[C@@H]2CC[C@]2(C)[C@@H](O)CC[C@@H]12` are 6% and 2.9%.
As for `CCCCCN(C=O)[C@H]1CC[C@H]2[C@@H]3CC[C@H]4NC(=O)CC[C@]4(C)[C@H]3CC[C@]12C`, the inhibition in experiment [7] is 89.1%; in experiment [4] it was 35.2%.
As for `CN1C(=O)CC[C@]2(C)[C@H]3CC[C@]4(C)[C@@H](Nc5ccc([N+](=O)[O-])cc5)CC[C@H]4[C@@H]3CC[C@@H]12`, the inhibition in experiment [7] was 88%; in experiment [4], 40.9%.
On the same counts, the results for `CCCNC(=O)N(C1CC1)[C@H]1CC[C@H]2[C@@H]3CC[C@H]4N(C)C(=O)C=C[C@]4(C)[C@H]3CC[C@]12C` are 8.5% and 7.8%.
Consider `C[C@]12CC[C@@H]3c4ccccc4CC[C@H]3[C@@H]1CC[C@@]21CCCC(=O)O1`, for which the figures for the inhibition in experiment [7] and in experiment [4] were 4.7% and 6.1%, respectively.
Consider `C#C[C@]1(O)CC[C@H]2[C@@H]3CCc4cc(O)ccc4[C@H]3CC[C@@]21C`, for which the inhibition in experiment [7] amounted to 3.4%; in experiment [4], 8.3%.
Take `C[C@]12CCC(=O)N[C@@H]1CC[C@@H]1[C@@H]2CC[C@]2(C)[C@@H](N3CCC3=O)CC[C@@H]12`: the inhibition in experiment [7] amounted to 20.3%; in experiment [4], 15.4%.
In the case of `CC1(C)CC[C@@]2(CC[C@H]3[C@@H]4CCc5cc(O)c(C(N)=O)cc5[C@H]4CC[C@@]32C)OC1=O`, the figures for the inhibition in experiment [7] and in experiment [4] were 23.8% and 7.9%, respectively.
On the same counts, the results for `C[C@]12CC[C@@H]3c4ccc(O)cc4CC[C@H]3[C@@H]1CC[C@@H]2O` are 0% and 1.1%.
With `CC(=O)[C@H]1CC[C@H]2[C@@H]3CCC4=CC(=O)CC[C@]4(C)[C@H]3CC[C@]12C`, the inhibition worked out at 19.1% in experiment [7] and 7.3% in experiment [4].
In the case of `CCCCCCCN(C(=O)c1c(F)cccc1F)[C@H]1CC[C@H]2[C@@H]3CC[C@H]4N(C)C(=O)CC[C@]4(C)[C@H]3CC[C@]12C`, the inhibition in experiment [1] turned out to be 69%; in experiment [4], 84%.
Consider `CC1(C)C[C@@]2(CC[C@H]3[C@@H]4CCc5cc(O)ccc5[C@H]4CC[C@@]32C)OC1=O`, for which the results for the inhibition in experiment [7] and in experiment [4] were 42.4% and 14.5%, respectively.
Take `CC(C)(C)NC(=O)[C@H]1CC[C@H]2[C@@H]3CC=C4C=C(Cl)CC[C@]4(C)[C@H]3CC[C@]12C`: the inhibition in experiment [7] was 56.8%; in experiment [4], 13.4%.
In the case of `C[C@]12CC[C@H]3C(=CCc4cc(O)ccc43)[C@@H]1CC[C@@H]2O`, the inhibition was 8.8% in experiment [7] and 12.6% in experiment [4].
For `CC(C)NC(=O)N(C1CC1)[C@H]1CC[C@H]2[C@@H]3CC[C@H]4N(C)C(=O)CC[C@]4(C)[C@H]3CC[C@]12C`, the figures for the inhibition in experiment [7] and in experiment [4] were 37.3% and 16.5%, respectively.
With `CN1C(=S)CC[C@]2(C)[C@H]3CC[C@@]4(C)[C@@H](CC[C@@]45CCCC(=S)O5)[C@@H]3CC[C@@H]12`, the inhibition in experiment [7] was 36.5%; in experiment [4], 5.3%.
In the case of `COc1cc2c(cc1S(N)(=O)=O)CC[C@@H]1[C@@H]2CC[C@@]2(C)[C@H]1CCC2(O)Cc1ccc(C(C)(C)C)cc1` (stereo partly drawn), the inhibition was 6.4% in experiment [7] and 0% in experiment [4].
With `CCCN(C=O)[C@H]1CC[C@H]2[C@@H]3CC[C@H]4N(C)C(=O)CC[C@]4(C)[C@H]3CC[C@]12C`, the inhibition came to 56.3% in experiment [7] and 21.7% in experiment [4].
As to `CN1C(=O)CC[C@]2(C)[C@H]3CC[C@]4(C)[C@@H](Nc5ccc([N+](=O)[O-])c(C(F)(F)F)c5)CC[C@H]4[C@@H]3CC[C@@H]12`, the inhibition in experiment [7] turned out to be 100%; in experiment [4], 66.1%.
